The text below walks through data of PMC4362967 (Chemistry & biology, 2015).

Where a SMILES comes first, the peptide text is derived from it. [ ]: non-standard residue; d: D form.

Data set [1] has as its system A. baumannii mature biofilms. Nature of the data set: Flow cell biofilm assay with confocal microscopy. The class given is cell-based, Acinetobacter baumannii. Conditions: 0.8 μg/ml DJK-5 with tobramycin, added at day 2. Put shortly: (§1)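 Biofilms grown at 37°C in BM2 glucose minimal medium in flow chambers (1 × 4 × 40 mm channels) for 72 h. Test compound, antibiotic or both were added to the flow-through medium at day 2 of biofilm formation. Combination levels were taken from checkerboard FIC results, with peptide levels lowered in some cases. Cells were stained with LIVE/DEAD BacLight and imaged by confocal microscopy with 3D reconstruction.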

Another data set has as its system E. coli mature biofilms. Nature of the data set: Flow cell biofilm assay with confocal microscopy. The class given is cell-based, Escherichia coli. As to conditions: top FIC combination, added at day 2. In a few lines: as §1
For another data set, the system named is G. mellonella. Nature of the data set: G. mellonella survival assay, uninfected. Conditions: in vivo.
Data set [2] concerns P. aeruginosa PA14 biofilms. Nature of the data set: Flow cell biofilm assay with confocal microscopy. It is filed as cell-based, Pseudomonas aeruginosa. Put shortly:
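P. aeruginosa PA14 biofilms grown at 37°C in BM2 glucose minimal medium in flow chambers (1 × 4 × 40 mm channels). […] For eradication, test compound was first added after 2 days of growth. Cells were stained with LIVE/DEAD BacLight and imaged by confocal microscopy.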

The next data set deals with P. aeruginosa PAO1. Nature of the data set: C. elegans survival assay, infected. It is filed as in vivo, Caenorhabditis elegans. As to conditions: peptide 20 μg/ml, 25°C, average ± SD, n ≥ 12.
Data set [3] relates to Klebsiella pneumoniae mature biofilms. The experiment in a line: Flow cell biofilm assay with confocal microscopy. The class given is cell-based. Conditions: top FIC combination, added at day 2. Put shortly: as §1
In data set [4] the test system is S. enterica mature biofilms. Nature of the data set: Flow cell biofilm assay with confocal microscopy. It is filed as cell-based, Salmonella enterica. Conditions: top FIC combination, added at day 2. In a few lines: as §1
For a further data set, the system named is P. aeruginosa biofilm. Conditions: relative to MIC; ref Overhage et al, 2008; cited from earlier work.
A further data set concerns P. aeruginosa. Conditions: free swimming (planktonic) cells; ref Overhage et al, 2008; cited from earlier work.

As for `CC[C@@H](C)[C@@H](NC(=O)[C@@H](C)NC(=O)[C@@H](CCCNC(=N)N)NC(=O)[C@@H](Cc1c[nH]c2ccccc12)NC(=O)[C@@H](CCC(N)=O)NC(=O)[C@H](N)C(C)C)C(=O)N[C@H](CCCNC(=N)N)C(=O)N[C@@H](C(=O)N[C@H](CCCNC(=N)N)C(=O)N[C@@H](C(=O)N[C@@H](C(=O)N[C@H](CCCNC(=N)N)C(N)=O)[C@H](C)CC)C(C)C)C(C)C` [DJK5] (H-[dV][dQ][dW][dR][dA][dI][dR][dV][dR][dV][dI][dR]-NH2; N-terminus and C-terminus assumed), in data set [1], the “eradication of 2-day-old biofilms, combination with tobramycin” value is reported as “eradication”. Also, the entries for the “eradication of 2-day-old biofilms, combination with ceftazidime” value (in the data set on E. coli mature biofilms; in data set [4]) were “not synergistic” and “eradication”, respectively. In addition, the “G. mellonella survival (%) 24h No infection” value in the data set with G. mellonella came to 100 ± 0%. In addition, the “G. mellonella survival (%) 48h No infection” value in the data set on G. mellonella was 100 ± 0%. For the same compound, in data set [2] (0.1 μg/ml of DJK-5 with 0.04 μg/ml of ciprofloxacin, added at day 0, 3 days), the “biofilm inhibition in flow cells, combination with ciprofloxacin” value is reported as “complete biofilm inhibition”. In addition, the “eradication of 2-day-old biofilms, combination with ciprofloxacin” value was “much more limited dispersal but triggered cell death in remaining cells” in [2] (top FIC combination, added at day 2, P. aeruginosa PA14) and “eradication” in data set [3]. Further, in the data set on P. aeruginosa PAO1 (24 h post infection), the “C. elegans survival (%) 24h P. aeruginosa PAO1” value is recorded as 99 ± 2 %. In addition, the “C. elegans survival (%) 48h post infection P. aeruginosa PAO1” value in the data set on P. aeruginosa PAO1 (48 h post infection) is listed as 96 ± 4 %.
As for “LL-37: the human peptide LL-37, cationic host defense peptide”, in the data set with P. aeruginosa biofilm, the “concentration active against P. aeruginosa biofilms” value is on record as “one sixteenth the MIC”. The MIC in the data set on P. aeruginosa was more than 64 mg/L.

Broadly, the MIC is the lowest concentration found to suppress growth.
